Assays:
[1] = AUC(0 to infinity) in healthy human at 150 mg, po administered as single dose by HPLC-tandem mass spectrometry under fasting conditions; format: ADME, organism-based; set-up: dose 150 mg, route oral, time infinity; conditions: plasma
Summary of the method: (§1)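 Open-label crossover in 18 healthy volunteers (9 male, 9 female, mean age 26). Each received marketed oseltamivir 150 mg orally, once fasted from midnight and once after a high-fat, high-calorie breakfast, with a 7-10 day washout. Plasma and urine collected over 0-72 h and analysed by HPLC-MS/MS. AUC and Cmax compared after log transformation.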

[2] = Drug uptake in CHOK1 cells at 5 to 100 uM after 10 mins by HPLC coupled with radiodetection analysis; format: ADME, cell-based, Cricetulus griseus; conditions: chinese hamster, cho-k1, 10 min
[3] = AUC(0 to infinity) in adult fed Sprague-Dawley rat at 30 mg/kg, po administered as solution in bovine milk by HPLC-tandem mass spectrometry; format: ADME, organism-based; set-up: time infinity, dose 30 mg/kg, route oral; conditions: in vivo
Summary of the method: (§2)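 Sprague-Dawley males, 7-8 weeks, 243-283 g, jugular-cannulated, 3 days' recovery; fed (chow ad libitum). Single oral dose of 30 mg/kg (free base) at 10 ml/kg; 3 rats/group. Jugular blood taken at 0.25-24 h into K2EDTA with dichlorvos, kept on ice. Plasma analysed by validated LC-MS/MS (0.1-500 μg/l). Noncompartmental analysis; AUC by linear trapezoid, AUC0-∞ extrapolated using λz.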

[4] = Drug uptake in CHOK1 cells expressing human PEPT1 incubated for 30s to 15 mins by HPLC coupled with radiodetection analysis; format: ADME, cell-based, Cricetulus griseus; conditions: chinese hamster, cho-k1, 0.25 h
Summary of the method: (§3)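 Accumulation of [14C]oseltamivir or its carboxylate in CHO-PEPT1 versus CHO-K1 cells. Conditions varied: KH buffer (with MES) or Hanks' balanced salt solution, pH 5 or 6 readjusted after substrate addition, 30 s to 15 min at 37°C. Uptake was quenched with ice-cold PBS-BSA, followed by Triton X-100 lysis, scintillation counting, and BCA protein normalization. HPLC-radiodetection checked ester stability.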

[5] = Drug uptake in CHOK1 cells at pH 5 by HPLC coupled with radiodetection analysis; format: ADME, cell-based, Cricetulus griseus; conditions: chinese hamster, cho-k1, pH 5
[6] = AUC(0 to 24 hrs) in healthy human at 150 mg, po administered as single dose by HPLC-tandem mass spectrometry under fed conditions; format: ADME, organism-based; set-up: time < 24 hr, dose 150 mg, route oral; conditions: plasma; summary of the method: as §1
[7] = Drug uptake in CHOK1 cells expressing human PEPT1 by HPLC coupled with radiodetection analysis in presence of KH and Hanks' balanced salt solution; format: ADME, cell-based, Cricetulus griseus; conditions: chinese hamster, cho-k1; summary of the method: as §3
[8] = Drug excretion in healthy human urine assessed as unchanged drug level at 150 mg, po administered as single dose by HPLC-tandem mass spectrometry under fed conditions; format: ADME, organism-based; conditions: read-out: Drug excretion; summary of the method: as §1
[9] = Apparent oral clearance in healthy human at 150 mg, po administered as single dose by HPLC-tandem mass spectrometry under fasting conditions; format: ADME, organism-based; conditions: in vivo; summary of the method: as §1
[10] = AUC(0 to 5 hrs) in juvenile fasted Sprague-Dawley rat at 30 mg/kg, po administered as solution in bovine milk by HPLC-tandem mass spectrometry; format: ADME, organism-based; set-up: time < 5 hr, dose 30 mg/kg, route oral; conditions: in vivo
Summary of the method: (§4)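 7-day-old Sprague-Dawley pups (9.7-18.9 g, both sexes), 15 per group. Given 30 mg/kg by oral gavage (10 ml/kg); breast-fed pups stayed with dams, fasted pups were removed 8 h before dosing. Blood taken by cardiac puncture under isoflurane at 0.25, 0.5, 1, 2 and 5 h, n=3 per time point (composite design). Dichlorvos-treated plasma assayed by LC-MS/MS; AUC0-5h by noncompartmental analysis.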

[11] = Tmax in adult fasted Sprague-Dawley rat at 30 mg/kg, po administered as solution in bovine milk by HPLC-tandem mass spectrometry; format: ADME, organism-based; set-up: dose 30 mg/kg, route oral; conditions: in vivo
Summary of the method: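 Male Sprague-Dawley rats (7–8 weeks, 243–283 g) had jugular-vein cannulas and 3 days' recovery. Fasting ran from 6 h predose through the 6 h study. Three rats per vehicle received 30 mg/kg oral (10 ml/kg). Blood was sampled 0.25–6 h into K2EDTA tubes with dichlorvos. Plasma was assayed by HPLC-MS/MS (0.1–500 µg/l). Tmax was read graphically (noncompartmental).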

[12] = Cmax in juvenile fasted Sprague-Dawley rat at 30 mg/kg, po administered as solution in bovine milk by HPLC-tandem mass spectrometry; format: ADME, organism-based; set-up: dose 30 mg/kg, route oral; conditions: in vivo; summary of the method: as §4
[13] = Drug excretion in healthy human urine assessed as unchanged drug level at 150 mg, po administered as single dose by HPLC-tandem mass spectrometry under fasting conditions; format: ADME, organism-based; conditions: read-out: Drug excretion; summary of the method: as §1
[14] = AUC(0 to 6 hrs) in adult fasted Sprague-Dawley rat at 30 mg/kg, po administered as 125 mM aqueous Gly-Sar solution by HPLC-tandem mass spectrometry; format: ADME, organism-based; set-up: time < 6 hr, dose 30 mg/kg, route oral; conditions: plasma
Summary of the method: (§5)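 Adult male Sprague-Dawley rats (243-283 g), jugular-cannulated, fasted from 6 h before dosing through the 6-h study. Given 30 mg/kg orally (free base) at 10 ml/kg, n=3/group. Blood sampled at 0.25-6 h into K2EDTA with dichlorvos esterase inhibitor. Plasma assayed by LC-MS/MS (0.1-500 μg/l). Noncompartmental analysis: linear-trapezoid AUC; infinity extrapolation via log-linear terminal λz.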

[15] = Drug uptake in CHOK1 cells at pH 6 by HPLC coupled with radiodetection analysis; format: ADME, cell-based, Cricetulus griseus; conditions: chinese hamster, cho-k1, pH 6
[16] = Cmax in adult fasted Sprague-Dawley rat at 30 mg/kg, po administered as 125 mM aqueous Gly-Sar solution by HPLC-tandem mass spectrometry; format: ADME, organism-based; set-up: dose 30 mg/kg, route oral; conditions: in vivo
Summary of the method: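 Adult cannulated Sprague-Dawley rats, fasted (from 6 h predose) or fed, dosed orally at 30 mg/kg (10 ml/kg), 3 per group. Serial jugular plasma with dichlorvos stabilisation, measured by LC-MS/MS. Cmax read graphically from the concentration-time profile.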

[17] = Cmax in healthy human at 150 mg, po administered as single dose by HPLC-tandem mass spectrometry under fed conditions; format: ADME, organism-based; set-up: dose 150 mg, route oral; conditions: in vivo; summary of the method: as §1
[18] = AUC(0 to 24 hrs) in adult fed Sprague-Dawley rat at 30 mg/kg, po administered as 125 mM aqueous Gly-Sar solution by HPLC-tandem mass spectrometry; format: ADME, organism-based; set-up: time < 24 hr, dose 30 mg/kg, route oral; conditions: plasma; summary of the method: as §2
[19] = Cmax in juvenile fasted Sprague-Dawley rat at 30 mg/kg, po administered as 125 mM aqueous Gly-Sar solution by HPLC-tandem mass spectrometry; format: ADME, organism-based; set-up: dose 30 mg/kg, route oral; conditions: in vivo; summary of the method: as §4
[20] = AUC(0 to 5 hrs) in juvenile fasted Sprague-Dawley rat at 30 mg/kg, po administered as water solution by HPLC-tandem mass spectrometry; format: ADME, organism-based; set-up: time < 5 hr, dose 30 mg/kg, route oral; conditions: plasma; summary of the method: as §4
[21] = AUC(0 to 6 hrs) in adult fed Sprague-Dawley rat at 30 mg/kg, po administered as solution in bovine milk by HPLC-tandem mass spectrometry; format: ADME, organism-based; set-up: time < 6 hr, dose 30 mg/kg, route oral; conditions: in vivo; summary of the method: as §2
[22] = AUC(0 to infinity) in healthy human at 150 mg, po administered as single dose by HPLC-tandem mass spectrometry under fed conditions; format: ADME, organism-based; set-up: dose 150 mg, time infinity, route oral; conditions: plasma; summary of the method: as §1
[23] = Cmax in juvenile fasted Sprague-Dawley rat at 30 mg/kg, po administered as water solution by HPLC-tandem mass spectrometry; format: ADME, organism-based; set-up: dose 30 mg/kg, route oral; conditions: in vivo; summary of the method: as §4
[24] = AUC(0 to infinity) in adult fasted Sprague-Dawley rat at 30 mg/kg, po administered as 125 mM aqueous Gly-Sar solution by HPLC-tandem mass spectrometry; format: ADME, organism-based; set-up: time infinity, dose 30 mg/kg, route oral; conditions: plasma; summary of the method: as §5
[25] = AUC(0 to 6 hrs) in adult fed Sprague-Dawley rat at 30 mg/kg, po administered as 125 mM aqueous Gly-Sar solution by HPLC-tandem mass spectrometry; format: ADME, organism-based; set-up: time < 6 hr, dose 30 mg/kg, route oral; conditions: plasma; summary of the method: as §2

Compound	AUC(0-inf) [1] [ng·h/mL]	Drug uptake [2]	AUC(0-inf) [3] [ng·h/mL]	Drug uptake [4]	Drug uptake [5]	AUC(0-t) at 24 h [6] [ng·h/mL]	Drug uptake [7]	dose excreted [8] [%]	CL/F [9] [mL/min]	AUC(0-t) at 5 h [10] [ng·h/mL]	Tmax [11] [h]	Cmax [12] [ng/mL]	dose excreted [13] [%]	AUC(0-t) at 6 h [14] [ng·h/mL]	Drug uptake [15]	Cmax [16] [ng/mL]	Cmax [17] [ng/mL]	AUC(0-t) at 24 h [18] [ng·h/mL]	Cmax [19] [ng/mL]	AUC(0-t) at 5 h [20] [ng·h/mL]	also measured
CCC(CC)O[C@@H]1C=C(C(=O)O)C[C@H](N)[C@H]1NC(C)=O [OSELTAMIVIR CARBOXYLATE]	6220	Active	6340	Active	Active	5060	Active	55.5	371	9260	1.92	2460	58.5	8350	Active	2560	441	4860	2710	12100	AUC(0-t) at 6 h [21]: 4510 ng·h/mL; AUC(0-inf) [22]: 6070 ng·h/mL; Cmax [23]: 3100 ng/mL; AUC(0-inf) [24]: 8860 ng·h/mL; AUC(0-t) at 6 h [25]: 2960 ng·h/mL
CCOC(=O)C1=C[C@@H](OC(CC)CC)[C@H](NC(C)=O)[C@@H](N)C1 [OSELTAMIVIR]	244	Active	2810	Active	Active	280	Active	4.32	13000	26900	0.5	7990	3.09	3780	Active	2070	101	2830	10400	29500	AUC(0-t) at 6 h [21]: 2510 ng·h/mL; AUC(0-inf) [22]: 287 ng·h/mL; Cmax [23]: 10500 ng/mL; AUC(0-inf) [24]: 3810 ng·h/mL; AUC(0-t) at 6 h [25]: 2280 ng·h/mL

From ChEMBL document CHEMBL3526035, “Role of the intestinal peptide transporter PEPT1 in oseltamivir absorption: in vitro and in vivo studies” (Drug Metab Dispos, 2012)
